Assay outcomes (PubChem)
RGS4 pot = RGS4 potentiators or activators, primary screen, cell-based, HEK293 M3R inducible RGS4, calcium flux. carbachol calcium flux Fluo4; active compounds read low. B-score at 10 µM. 310,000 tested, 0.92% active. AID 463111, 2010;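 active = B-score of the integrated calcium signal more than 4 SD below the library mean, with starting fluorescence not abnormally high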;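 also: negative B-score means reduced calcium response which marks RGS4 activation or potentiation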
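Detection: kinetic calcium fluorescence imaging with Fluo4-AM dye, 2 µM / Material: HEK293 cells with stable M3R and inducible RGS4 / Schedule: recording 10 s baseline at 1 Hz, 100 s post-agonist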
MrgX1 agonist = agonists of human MrgX1 receptor, primary screen, HEK293 cells, Fluo-4 calcium flux | Fluo-4 calcium fluorescence, agonist mode; active compounds read high | B-score at 10 µM | 310,000 tested, 0.44% active | AID 588627, 2011;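 active = calcium response B-score plate-corrected fluorescence ratio at least 3 library SD, with starting fluorescence B-score inside 5 SD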
Target sequence (Q96LB2 whole entry, looked up): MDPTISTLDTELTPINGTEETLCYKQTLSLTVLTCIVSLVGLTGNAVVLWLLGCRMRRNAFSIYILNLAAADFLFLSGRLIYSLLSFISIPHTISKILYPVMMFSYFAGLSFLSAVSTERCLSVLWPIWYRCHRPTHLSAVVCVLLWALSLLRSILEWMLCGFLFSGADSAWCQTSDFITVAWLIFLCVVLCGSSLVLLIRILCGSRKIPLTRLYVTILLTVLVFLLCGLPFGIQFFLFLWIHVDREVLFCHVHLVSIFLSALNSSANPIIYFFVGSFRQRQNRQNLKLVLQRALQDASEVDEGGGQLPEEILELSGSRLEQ
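times = overnight plating, then 30 min 37 °C plus 30 min room-temperature dye loading | assay system = stable human MrgX1 HEK293 cell line | input = fifteen thousand cells per well | signal = kinetic calcium dye fluorescence, Fluo-4 NW | dosing = compound delivered in addition one of three | read-out = B-scored fluorescence response ratio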
MrgX1 antagonist = antagonists of human MrgX1 receptor, primary screen, HEK293 cells, Fluo-4 calcium flux. Mas-related G-protein coupled receptor member X1 (Homo sapiens), Q96LB2. BAM8-22 antagonism; active compounds read low. B-score at 10 µM. 310,000 tested, 1.3% active. AID 588676, 2011;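 active = calcium-response B-score plate-corrected more than 3 library SD below zero, starting fluorescence within 5 deviations, no agonist response on first addition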;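 also: peak minus trough fluorescence over baseline after final BAM8-22 challenge near maximal dose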
MrgX1 allo act = positive allosteric modulators of MrgX1, primary screen, HEK293 cells, Fluo-4 calcium flux. FDSS; active compounds read high. B-score at 10 µM. Mas-related G-protein coupled receptor member X1 (Homo sapiens), Q96LB2. 310,000 tested, 0.63% active;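 active = plate-corrected calcium response at least 3 library SD above typical, normal starting fluorescence, not activating the receptor alone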;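 also: compound read alongside a low EC10 to EC30 dose of BAM8-22 agonist; peak minus trough fluorescence over baseline measured at the second addition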
RGS4 inh = RGS4 inhibitors, primary screen, cell-based, HEK293 M3R inducible RGS4, calcium flux; Regulator of G-protein signaling 4 (Homo sapiens), P49798; Fluo-4 calcium flux; active compounds read high; triggered by carbachol at its EC20; B-score at 10 µM; 310,000 tested, 0.45% active;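 active = B-score, a plate-corrected calcium signal, over three deviations above library mean, with baseline fluorescence within five deviations of library mean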;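 also: RGS4 expression induced by doxycycline in cells with stable M3 receptor; B-score is computed from the integrated fluorescence ratio over baseline after carbachol; higher B-score means a larger calcium signal and so more RGS4 inhibition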
Target sequence (P49798 whole entry, looked up): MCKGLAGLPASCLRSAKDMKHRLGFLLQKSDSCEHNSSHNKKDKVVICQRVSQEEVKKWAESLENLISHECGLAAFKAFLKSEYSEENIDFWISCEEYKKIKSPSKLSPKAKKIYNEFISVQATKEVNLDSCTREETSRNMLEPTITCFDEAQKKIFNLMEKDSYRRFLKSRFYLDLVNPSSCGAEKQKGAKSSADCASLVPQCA
RGS4 block valid = enhanced carbachol calcium response, M3R/RGS4 cells, RGS4 inhibitor project, cell-based, validation screen, HEK293 M3R/RGS4, calcium flux; shares compounds with RGS4 inh; carbachol calcium Fluo-4 fluorescence; carbachol added at its EC20; 0 = buffer wells, 100 = carbachol control; calcium response, % at 10 µM; 1,700 tested, 65% active;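 active = duplicate-averaged calcium response above the buffer-only control mean plus 5 SD of those controls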;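 also: integrated fluorescence ratio F max minus min over baseline F0; higher response in RGS4-induced cells means RGS4 inhibition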
M3R Ca ctr = carbachol calcium response in non-induced M3R cells, confirmation, counter-screen for RGS4 inhibitor project, cell-based, HEK293 M3R. shares compounds with RGS4 inh. carbachol calcium Fluo-4; submaximal (EC20) carbachol stimulus; buffer wells 0%, carbachol control wells 100%. activity (percent), % at 10 µM. 1,900 tested, 20% active. AID 493000, 2010; call rule not given here;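 also: RGS4 induction absent so cells express M3R without RGS4; higher means more calcium signal and flags a non-specific hit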
RGS4 inh ctr2 = signal in non-induced cells without carbachol, RGS4 inhibitor counter-screen; shares compounds with RGS4 inh; 1,900 tested, 22% active; calcium response (agonist-mode artifact), % at 10 µM; HEK293 M3R/RGS4 non-induced, Fluo-4 calcium, no carbachol; normalised: buffer wells 0%, carbachol wells 100%;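 active = duplicate-averaged calcium rise in uninduced cells above buffer wells' mean plus 5 SD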
The depositor's hits bear a star; i = inactive; / = no result shown. Only some compounds are listed: those with a hit (about 3.5% of all), similar ones and a draw of the others.

SMILES	RGS4 pot	MrgX1 agonist	MrgX1 antagonist	MrgX1 allo act	RGS4 inh	RGS4 block valid	M3R Ca ctr	RGS4 inh ctr2
CSc1ccccc1NC(=O)CN1CCCCC1C (stereo not drawn)	i	i	i	i	i	/	/	/
COc1cccc(C(=O)O/N=C(\N)Cc2ccc(Cl)cc2)c1	i	i	i	i	8.8*	7.5%*	i	i
O=C(O)CCCN1C(=O)/C(=C\C(Cl)=C\c2ccccc2)SC1=S	i	i	i	i	15*	44%*	i	i
Oc1ccc(Nc2nc(-c3ccc4ccccc4c3)cs2)cc1	i	i	i	i	41*	84%*	88%*	i
COc1ccc(NC(=O)C(=O)NCc2ccncc2)c(OC)c1	i	i	i	i	i	i	i	i
O=C(N/N=C/c1c[nH]c2ccccc12)C1CC1c1ccccc1 (stereo not drawn)	i	i	i	i	5.6*	9.5%*	36%*	11%*
CCc1ccc(NC(=O)c2cc(-c3ccc(OC)cc3)on2)cc1	i	i	i	i	i	/	/	/
O=C1NN(c2ccc(F)c(Cl)c2)C(=O)/C1=C\c1cccc(OC(=O)c2cccs2)c1	i	27*	i	i	18*	58%*	i	14%*
CCN1CCN(c2ncc(C(=O)Nc3c(F)cc(F)cc3Br)c3ccccc23)CC1	i	i	i	i	i	/	/	/
COc1ccc(-c2csc(N3CCN(C(=O)c4ccco4)CC3)n2)cc1	i	i	i	i	i	/	/	/
Cc1nc2ccccn2c1-c1nnco1	i	i	i	i	i	/	/	/
Nc1nc(Cl)nc2c1ncn2[C@@H]1O[C@H](CO)[C@@H](O)[C@H]1O	i	i	i	i	9.8*	47%*	78%*	i
O=C1NN(c2ccccc2)C(=O)/C1=C\c1ccc2c(c1)OCO2	i	i	i	i	7.7*	i	i	i
O=C1Nc2ccccc2C1=Nc1cccc(Cl)c1	i	51*	i	i	41*	28%*	54%*	16%*
CC1(c2nnc(-c3cccc(Cl)c3)o2)CC(c2cccc(F)c2)=NO1 (stereo not drawn)	i	i	i	i	i	/	/	/
O=C(CC(=O)NCCc1ccccc1)NCCc1ccccc1	i	i	i	i	i	/	/	/
COC(=O)c1c(NC(=O)c2ccco2)sc(C(=O)Nc2ccc(F)cc2)c1C	i	i	i	i	i	/	/	/
COc1ccc(/C=C(\NC(=O)c2ccccc2)C(=O)NCc2cccnc2)cc1	i	i	i	i	i	i	i	i
CCCCn1c(-c2ccc(OC)cc2)nc2c(=O)n(C)c(=O)[nH]c21	i	i	i	i	i	/	/	/
Cc1onc(-c2ccccc2)c1NC(=O)N(CCC#N)Cc1ccccc1	i	i	i	i	6.3*	i	i	i
COc1ccccc1CC(NC(C)=O)C(=O)NC1CCN(S(=O)(=O)c2ccc(NC(C)=O)cc2)CC1 (stereo not drawn)	i	i	i	i	i	i	i	i
O=C(c1ccc2c(=O)n3c(nc2c1)CCCCC3)N1CCN(c2ccccc2)CC1	i	i	i	i	i	/	/	/
CC1=CCC2C(=O)N(Cc3ccccc3)C(=O)C2C1 (stereo not drawn)	i	i	i	i	i	/	/	/
COc1ccc(/C=N\n2nnc3ccccc32)cc1	i	i	i	i	i	/	/	/
c1cc2c3c(cccc3c1)C(N1CCCCC1)=N2	i	i	i	i	i	/	/	/
SMILES	RGS4 pot	MrgX1 agonist	MrgX1 antagonist	MrgX1 allo act	RGS4 inh	RGS4 block valid	M3R Ca ctr	RGS4 inh ctr2
CN(/N=C/c1ccc(Br)o1)C1=NS(=O)(=O)c2ccccc21	i	i	i	i	i	/	/	/
Cc1ccc(/C=c2/sc3n(c2=O)CCCN=3)o1	i	i	i	i	5.3*	i	i	12%*
CCC1(c2ccc(F)cc2)NC(=O)N(CC(=O)NC2CC2)C1=O (stereo not drawn)	i	i	i	i	i	/	/	/
COc1ccc(-c2nnc3n2CCCCC3)cc1OC	i	i	i	i	i	/	/	/
COc1ccc(/C=C/C(=O)c2ccc([N+](=O)[O-])o2)cc1OC	i	i	i	i	i	/	i	i
Cc1cccc(NC(=O)CC2C(=O)NCCN2C(=O)Nc2ccc(Cl)cc2)c1 (stereo not drawn)	i	i	i	i	9.1*	26%*	46%*	i
CN1C2CCC1CC(NC(=O)c1ccc(Cl)cc1)C2 (stereo not drawn)	i	i	i	i	i	/	/	/
N#CCCN(Cc1ccncc1)C(=S)NC1CC2C=CC1C2 (stereo not drawn)	i	i	i	i	i	/	/	/
COc1ccc(OC)c(CNc2c(C=O)c(=O)[nH]c3ccccc23)c1	i	i	i	i	i	/	/	/
Cc1nccn1-c1c([N+](=O)[O-])c(=O)n(C)c2ccccc12	i	i	i	i	i	/	/	/
Cn1c(CC(=O)Nc2ccc(F)cc2)c(Sc2ccccc2)c2ccccc21	i	i	i	i	i	/	/	/
O=C(CCN1CCc2ccccc2C(c2ccccc2)C1)c1ccc2c(c1)OCCO2 (stereo not drawn)	i	43*	i	i	15*	10%*	i	14%*
COc1ccc(/C=C/C(=O)c2ccc3c(c2)OCCO3)cc1[N+](=O)[O-]	i	i	i	i	8.1*	6.0%*	i	i
O=c1[nH]c(/C=C/c2ccc3c(c2)OCO3)c([N+](=O)[O-])c(=O)[nH]1	i	i	i	i	i	/	/	/
Cc1ccc(CNC(=O)C(NS(=O)(=O)c2cccc3nsnc23)c2ccccc2)cc1 (stereo not drawn)	i	i	i	i	i	/	/	/
